For 31 molecules, Ki and Activity results are on record in ChEMBL document CHEMBL1153402, “Pyrido[2,3-e]-1,2,4-triazolo[4,3-a]pyrazin-1-one as a new scaffold to develop potent and selective human A3 adenosine receptor antagonists. Synthesis, pharmacological evaluation, and ligand-receptor modeling studies” (J Med Chem, 2009).

For assay [1], the target named is T1, Adenosine receptor A3 (Homo sapiens, UniProt P0DMS8).
T1 sequence (P0DMS8 whole entry): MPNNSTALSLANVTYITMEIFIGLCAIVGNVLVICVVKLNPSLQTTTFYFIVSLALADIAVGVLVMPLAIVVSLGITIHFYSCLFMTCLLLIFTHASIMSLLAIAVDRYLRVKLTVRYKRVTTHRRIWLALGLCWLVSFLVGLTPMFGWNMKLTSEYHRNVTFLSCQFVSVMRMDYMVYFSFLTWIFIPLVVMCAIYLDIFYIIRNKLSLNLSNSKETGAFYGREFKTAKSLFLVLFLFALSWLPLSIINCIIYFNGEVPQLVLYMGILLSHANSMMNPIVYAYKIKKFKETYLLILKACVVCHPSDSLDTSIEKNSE
Briefly: Displacement of [125I]AB-MECA from human cloned adenosine A3 receptor expressed in CHO cells. In kind it is cell-based.

The nature of assay [2]: Displacement of [3H]CGS 21680 from bovine striatal membrane adenosine A2A receptor. More on the design: species or system Bos taurus.
Assay [3] addresses T2, Adenosine receptor A1 (Bos taurus, UniProt P28190).
T2 sequence (P28190 whole entry): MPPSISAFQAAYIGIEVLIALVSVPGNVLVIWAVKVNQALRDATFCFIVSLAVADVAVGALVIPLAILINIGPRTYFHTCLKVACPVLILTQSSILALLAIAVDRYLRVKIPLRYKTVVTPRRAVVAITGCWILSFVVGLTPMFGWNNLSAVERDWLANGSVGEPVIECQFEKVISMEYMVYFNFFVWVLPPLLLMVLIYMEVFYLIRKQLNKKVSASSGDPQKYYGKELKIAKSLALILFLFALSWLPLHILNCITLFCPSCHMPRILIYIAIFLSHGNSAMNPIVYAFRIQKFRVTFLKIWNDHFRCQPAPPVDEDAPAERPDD
Briefly: Displacement of [3H]DPCPX from bovine brain cortical membrane adenosine A1 receptor.

Assay [4] concerns the target T3, Adenosine receptor A2a (Homo sapiens, UniProt P29274). Briefly: Displacement of [3H]NECA from human cloned adenosine A2A receptor expressed in CHO cells. In kind it is cell-based.
For assay [5], the target named is T4, Adenosine receptor A1 (Homo sapiens) (UniProt P30542).
T4 sequence (whole entry): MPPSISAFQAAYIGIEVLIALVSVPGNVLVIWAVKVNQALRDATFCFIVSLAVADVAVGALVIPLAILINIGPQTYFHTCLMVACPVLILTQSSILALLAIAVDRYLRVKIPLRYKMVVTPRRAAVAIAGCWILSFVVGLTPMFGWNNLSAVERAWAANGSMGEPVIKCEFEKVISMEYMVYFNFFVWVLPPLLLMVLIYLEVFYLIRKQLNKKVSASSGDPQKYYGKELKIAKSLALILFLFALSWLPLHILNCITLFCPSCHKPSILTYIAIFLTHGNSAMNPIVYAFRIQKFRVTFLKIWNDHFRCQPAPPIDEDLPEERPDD
Briefly: Displacement of [3H]DPCPX from human cloned adenosine A1 receptor expressed in CHO cells at 10 uM. It is filed as cell-based. In short, it runs like this: (§1)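 CHO cell membranes stably expressing hA1 or hA2A; radioligands [3H]DPCPX (hA1, Kd 3 nM) and [3H]NECA (hA2A, Kd 30 nM). IC50 from five displacer concentrations in triplicate, nonlinear regression; Ki by Cheng–Prusoff; four separate assays. Single-point values as percent inhibition of specific binding at 10 μM.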

For assay [6], the species on record is Bos taurus. Briefly: Displacement of [3H]CGS 21680 from bovine striatal membrane adenosine A2A receptor at 20 uM. An outline of the steps: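 IC50 from five concentrations in triplicate, nonlinear regression; Ki via Cheng–Prusoff from four assays. Single-point values as percent inhibition at 20 μM.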
Assay [7] has as its target T3, Adenosine receptor A2a. Briefly: Displacement of [3H]NECA from human cloned adenosine A2A receptor expressed in CHO cells at 10 uM. In kind it is cell-based. An outline of the steps:
as §1

Assay [8] is filed under the species Bos taurus. Briefly: Displacement of [3H]CGS 21680 from bovine striatal membrane adenosine A2A receptor at 10 uM.
Assay [9] addresses T5, Adenosine receptor A1 (Bos taurus) (UniProt P28190).
T5 sequence (whole entry): T2 sequence (P28190 whole entry)
Briefly: Displacement of [3H]DPCPX from bovine brain cortical membrane adenosine A1 receptor at 10 uM.

The target in assay [10] is T6, Adenosine receptor A3 (Homo sapiens) (UniProt P0DMS8).
T6 sequence (whole entry): T1 sequence (P0DMS8 whole entry)
Briefly: Displacement of [125I]AB-MECA from human cloned adenosine A3 receptor expressed in CHO cells at 1 uM. In kind it is cell-based. In short, it runs like this:
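IC50 from five displacer concentrations, each in triplicate, by nonlinear regression; Ki by Cheng–Prusoff. Ki as mean of four separate assays, each in triplicate; single-point values as percent inhibition of specific binding at 1 μM.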

Assay [11] deals with T5, Adenosine receptor A1 (Bos taurus). Briefly: Displacement of [3H]DPCPX from bovine brain cortical membrane adenosine A1 receptor at 20 uM. An outline of the steps:
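Bovine cerebral cortical membranes; [3H]DPCPX displacement (Kd 0.3 nM). IC50 from five displacer concentrations in triplicate; Ki by Cheng–Prusoff, mean of four assays.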

The target in assay [12] is T7, Adenosine receptor A1 (Homo sapiens, UniProt P30542).
T7 sequence (P30542 whole entry): T4 sequence (whole entry)
Briefly: Displacement of [3H]DPCPX from human cloned adenosine A1 receptor expressed in CHO cells. In kind it is cell-based.

pKi: −log10 of the molar value.

T3 sequence (P29274 whole entry): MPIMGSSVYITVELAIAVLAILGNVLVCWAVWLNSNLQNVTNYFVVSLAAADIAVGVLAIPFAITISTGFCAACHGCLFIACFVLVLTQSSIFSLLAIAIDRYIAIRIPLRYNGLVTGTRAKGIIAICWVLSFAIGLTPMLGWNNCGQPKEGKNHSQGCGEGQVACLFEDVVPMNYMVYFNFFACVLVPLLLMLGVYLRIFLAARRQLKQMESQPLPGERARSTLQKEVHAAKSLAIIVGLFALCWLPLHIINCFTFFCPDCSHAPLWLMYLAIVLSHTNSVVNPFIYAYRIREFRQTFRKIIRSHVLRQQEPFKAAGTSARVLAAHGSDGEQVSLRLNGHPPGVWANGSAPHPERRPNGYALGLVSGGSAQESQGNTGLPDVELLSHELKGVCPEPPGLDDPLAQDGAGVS

`O=C(Nc1nc2ncccc2n2c(=O)n(-c3ccccc3)nc12)c1ccccc1`: the pKi in assay [1] is 7.15; in assay [2], 5.15; in assay [3] it was 6.82; in assay [4], 5.65. In assay [5], this molecule returned an Activity of 8%.
The like results for `O=c1n(-c2ccccc2)nc2c(NC3CCCCC3)nc3ncccc3n12` were, in that order, 7.81, 6.70, 9.42, 6.68 and 37%.
On to `O=c1[nH]c2c([N+](=O)[O-])cccc2n2c(=O)n(-c3ccccc3)nc12`, for which, in [1], the negative-log Ki (pKi) is 6.55.
As for `Nc1nc2ncccc2n2c(=O)n(-c3ccc(O)cc3)nc12`, the pKi was 5.87 in [1], 6.08 in assay [2] and 6.95 in assay [3].
In the case of `O=c1[nH]c2ncccc2n2c(=O)n(-c3ccccc3)nc12`, the negative-log Ki (pKi) was 6.60 in assay [1] and 6.84 in [3]. The Activity in assay [6] was determined as 12%; in assay [7] it was 0%.
As for `O=C(c1ccccc1)N(C(=O)c1ccccc1)c1nc2ncccc2n2c(=O)n(-c3ccccc3)nc12`, the pKi in assay [1] was 6.47; in [3] it was 7.15. Moreover, the Activity in [6] worked out at 12%.
With `COc1ccc(-n2nc3c(N)nc4ncccc4n3c2=O)cc1`, the pKi in [1] was 6.80; in assay [2], 6.38; in assay [3], 5.96.
On to `COc1ccc(-n2nc3c(NC(C)=O)nc4c([N+](=O)[O-])cccc4n3c2=O)cc1`, for which the values for the Activity in assay [8], in assay [9] and in assay [10] were 7%, 0% and 36%, respectively.
As for `O=C(Cc1ccccc1)Nc1nc2ncccc2n2c(=O)n(-c3ccccc3)nc12`, the pKi was 7.93 in assay [1], 6.38 in assay [2], 8.15 in assay [3] and 6.68 in assay [4]. The molecule further came in with an Activity in [5] of 37%.
For `O=c1n(-c2ccccc2)nc2c(NC3CCCC3)nc3ncccc3n12` the same measures were 8.08, 6.29, 9.33, 6.68 and 36%.
For the molecule `CC(=O)Nc1nc2ncccc2n2c(=O)n(-c3ccccc3)nc12`, the pKi was 6.86 in assay [1] and 7.85 in assay [3]. This molecule returned an Activity in assay [6] of 59%.
`Nc1nc2c([N+](=O)[O-])cccc2n2c(=O)n(-c3ccc(O)cc3)nc12` yielded an Activity in assay [10] of 45%.
In assay [1], `COc1ccc(-n2nc3c(NC(C)=O)nc4ncccc4n3c2=O)cc1` gave a negative logarithm of the Ki (pKi) of 7.39. The Activity in assay [5] was 48%; in [6], 19%; in [7], 29%; in assay [11], 56%.
`O=c1[nH]c2c([N+](=O)[O-])cccc2n2c(=O)n(-c3ccc(O)cc3)nc12` came in with an Activity in assay [10] of 21%.
As for `COc1ccc(-n2nc3c(N(C(=O)c4ccccc4)C(=O)c4ccccc4)nc4ncccc4n3c2=O)cc1`, the pKi in [1] is 8.11. Moreover, the Activity came out at 0% in assay [5], 0% in assay [6], 0% in [7] and 17% in assay [11].
Regarding `O=c1n(-c2ccccc2)nc2c(NC3CCCCC3)nc3c([N+](=O)[O-])cccc3n12`, the pKi in assay [1] was 6.55.
On to `CC(=O)Nc1nc2c([N+](=O)[O-])cccc2n2c(=O)n(-c3ccccc3)nc12`, for which the Activity was determined as 36% in assay [8] and 18% in [10].
Consider `COc1ccc(-n2nc3c(=O)[nH]c4ncccc4n3c2=O)cc1`, for which the figures for the pKi in assay [1] and in assay [12] were 8.48 and 6.94, respectively. In addition, the Activity came to 0% in [6] and 26% in assay [11].
In the case of `COc1ccc(-n2nc3c(NC(=O)c4ccccc4)nc4c([N+](=O)[O-])cccc4n3c2=O)cc1`, the Activity in assay [8] is 15%; in [9] it was 35%.
With `O=C(c1ccccc1)N(C(=O)c1ccccc1)c1nc2c([N+](=O)[O-])cccc2n2c(=O)n(-c3ccccc3)nc12`, the figures for the Activity in [8], in [9] and in assay [10] were 0%, 39% and 27%, respectively.
`COc1ccc(-n2nc3c(N(C(=O)c4ccccc4)C(=O)c4ccccc4)nc4c([N+](=O)[O-])cccc4n3c2=O)cc1`: the Activity in assay [8] came out at 0%; in [9] it was 20%.
As to `CCOC(=O)c1ccc(-n2nc3c(N)nc4ncccc4n3c2=O)cc1`, the results for the Activity in [6], in assay [10] and in [11] were 17%, 0% and 39%, respectively.
In the case of `O=c1[nH]c2ncccc2n2c(=O)n(-c3ccc(F)cc3)nc12`, the figures for the pKi in assay [1] and in assay [3] were 6.23 and 6.51, respectively. The same molecule returned an Activity in [6] of 26%.
In [1], `O=c1n(-c2ccccc2)nc2c(NC3CCCC3)nc3c([N+](=O)[O-])cccc3n12` showed a pKi of 6.94.
For the molecule `O=C(O)c1ccc(-n2nc3c(=O)[nH]c4ncccc4n3c2=O)cc1`, the Activity in assay [6] stood at 7%; in assay [10], 0%; in [11], 30%.
Regarding `Nc1nc2ncccc2n2c(=O)n(-c3ccc(F)cc3)nc12`, the values for the pKi in assay [1], in assay [2] and in [3] were 6.31, 5.82 and 6.74, respectively.
In assay [2], `CCCn1c(=O)c2[nH]c(C3CCCC3)nc2n(CCC)c1=O` [1,3-DIPROPYL-8-CYCLOPENTYLXANTHINE [DPCPX]] had a pKi of 6.47.
Consider `O=C(Nc1nc2c([N+](=O)[O-])cccc2n2c(=O)n(-c3ccccc3)nc12)c1ccccc1`, for which the values for the Activity in assay [8] and in assay [9] were 0% and 32%, respectively.
In [3], `O=c1[nH]c2ncccc2n2c(=O)n(-c3ccc(O)cc3)nc12` had a pKi of 6.35. The figures for the Activity in assay [6] and in assay [10] were 0% and 32%, respectively.
On to `Nc1nc2ncccc2n2c(=O)n(-c3ccccc3)nc12`, for which the negative-log Ki (pKi) in assay [1] is 6.18; in assay [2], 7.03; in [3] it was 8.51.
`CCOC(=O)c1ccc(-n2nc3c(=O)[nH]c4ncccc4n3c2=O)cc1`: the Activity in assay [6] is 0%; in [10] it was 0%; in assay [11] it was 16%.
